Test results published in ChEMBL document CHEMBL4680142, “Thiazolidine-2,4-dione-based irreversible allosteric IKK-β kinase inhibitors: Optimization into in vivo active anti-inflammatory agents” (Eur J Med Chem, 2020).
The source made the active and inactive calls. The rule behind the calls is not given here.

Tests used:
RAW264.7 = test: Antiinflammatory activity against mouse RAW264.7 cells assessed as reduction in LPS-induced PGE2 production at 0.1 uM incubated for 1 hr followed by LPS stimulation and measured after 24 hrs by ELISA; type: functional, cell-based; conditions: time 25.0 hrs
Method in brief: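 RAW 264.7 cells (DMEM, 10% FBS, 37 °C, 5% CO2) plated at 2×10^5 cells/mL and left overnight. Compounds (0.1, 1, 10 µM) or NS-398 given for 1 h, then LPS 10 ng/mL for 24 h. Culture medium assayed by ELISA: competitive colorimetric for PGE2/TNF-α, mouse DuoSet for TNF-α/IL-6. IC50 is the concentration lowering the mediator to 50%.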

Mus musculus = test: Antiinflammatory activity against LPS-induced sepsis C57BL/6 mouse model assessed as organism survival rate at 5 to 50 mg/kg, po administered 1 hr before LPS stimulation and measured after 36 hrs relative to control; type: functional; conditions: dose 5-50 mg/kg, time 37 hrs
Method in brief: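 Male C57BL/6 mice (6 or 10 weeks), water only for 24 h beforehand. Compound given orally at 5 or 50 mg/kg 1 h before intraperitoneal injection of LPS (Salmonella enterica serotype enteritidis, 25 mg/kg in PBS); controls received PBS. Survival monitored for 36 h.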

What does the source list for `CN1CCN(CCCOc2ccc(N3C(=O)S/C(=C\c4ccc(Oc5ccc(C#N)cc5)cc4)C3=O)cc2)CC1`?
Activity (RAW264.7): Active; Survival (Mus musculus): 80%
